For assay [1], the target named is T1, Botulinum neurotoxin type A (Clostridium botulinum, UniProt P0DPI0). The assay can be described thus: Inhibition of protease activity of recombinant Clostridium botulinum BoNT/A light chain (425 amino acids) using SNAP-25 as substrate preincubated for 20 followed by substrate addition measured for 25 mins by FRET analysis. An outline of the steps:
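Compound (from 50X DMSO stock) preincubated 20 min with recombinant 425-aa BoNT/A LC (56 nM working solution) in 40 mM HEPES, 0.1% Triton X-100, pH 7.4. SNAPtide FRET substrate (6 µM solution) then added and read for 25 min at ex 490/em 523 nm. V0 taken from linear slopes, in duplicate at ≥4 inhibitor dilutions, normalized to DMSO. IC50 from Hill-equation fit.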

The target in assay [2] is Botulinum neurotoxin type A (Clostridium botulinum) (UniProt P0DPI0). The assay can be described thus: Inhibition of BoNT/A induced paralysis in intoxicated CD1 mouse hemidiaphragm muscles assessed as increase in half paralysis time at 20 uM pretreated for 1 hr followed by intoxication.
For assay [3] the target is unchanged. The assay can be described thus: Inhibition of BoNT/A light chain mediated proteolysis of CFP and YFP tagged full-length SNAP-25 expressed in BoCells at 25 uM after 20 hrs by fluorescence assay.
Assay [4] shares this target. As to conditions: 12.5 uM.
Assay [5] addresses T1, Botulinum neurotoxin type A. The assay can be described thus: Uncompetitive inhibition of recombinant Clostridium botulinum BoNT/A light chain (425 amino acids) using SNAP-25 as substrate preincubated for 20 followed by substrate addition measured for 25 mins by Lineweaver-Burk plot analysis.

The source made the active and inactive calls. The calls are words filed in the database; no cut-off is given here.

Botulinum neurotoxin type A (Clostridium botulinum), sequence (P0DPI0 2-448 limits assumed): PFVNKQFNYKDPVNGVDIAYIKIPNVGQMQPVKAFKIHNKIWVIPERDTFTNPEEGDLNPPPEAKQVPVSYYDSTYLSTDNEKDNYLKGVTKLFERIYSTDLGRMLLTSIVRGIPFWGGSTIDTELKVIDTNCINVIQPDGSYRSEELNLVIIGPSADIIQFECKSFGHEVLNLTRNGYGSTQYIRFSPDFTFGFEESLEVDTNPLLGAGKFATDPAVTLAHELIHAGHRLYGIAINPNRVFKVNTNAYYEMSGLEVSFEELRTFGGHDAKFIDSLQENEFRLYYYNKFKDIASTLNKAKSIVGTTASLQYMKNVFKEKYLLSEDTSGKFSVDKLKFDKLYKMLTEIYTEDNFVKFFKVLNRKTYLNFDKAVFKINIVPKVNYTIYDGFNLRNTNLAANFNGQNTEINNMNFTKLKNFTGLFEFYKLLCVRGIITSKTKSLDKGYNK
T1 sequence (P0DPI0 2-448 limits assumed): as above

Turning to `CNc1ccc2c(S(=O)(=O)N3CCc4c(Cl)cccc43)ccc(O)c2n1`, the half-inhibitory concentration (IC50) (commonly the concentration that inhibits the measured activity by half) in assay [1] stood at 37.6 µM.
Regarding `Oc1c(C(Nc2ccccn2)c2ccccc2)ccc2cccnc12` (stereo not drawn), the inhibition entry in assay [2] and in assay [3] was “inactive” each time.
For the compound `CNNc1ccc2c(S(=O)(=O)N3CCc4c(Cl)cccc43)ccc(O)c2n1`, the inhibition result in assay [2], in assay [3] and in assay [4] was “Active” throughout. Further, the IC50 in assay [1] stood at 3.26 µM.
Regarding `CC(=O)NNc1ccc2c(S(=O)(=O)N3CCc4c(Cl)cccc43)ccc(O)c2n1`, in assay [2], the inhibition entry is “Active”. The inhibition entry in assay [3] is “inactive”. Also, the 50% inhibitory concentration (IC50) in assay [1] is 5.39 µM.
Consider `CN(c1ccccc1)S(=O)(=O)c1ccc(O)c2ncccc12`, for which the IC50 in assay [1] came to 7.19 µM.
Regarding `O=S(=O)(Nc1ccccc1)c1ccc(O)c2ncccc12`, the half-maximal inhibitory concentration (IC50) in assay [1] was 12.7 µM.
On to `CCNc1ccc2c(S(=O)(=O)N3CCc4c(Cl)cccc43)ccc(O)c2n1`, for which, in assay [1], the IC50 turned out to be 28.6 µM.
Turning to `Nc1ccc2c(S(=O)(=O)N3CCc4c(Cl)cccc43)ccc(O)c2n1`, the inhibition result in assay [2] and in assay [3] was “Active” each time. In addition, the IC50 in assay [1] is 3.36 µM.
Regarding `CN(c1cccc(Cl)c1)S(=O)(=O)c1ccc(O)c2ncccc12`, the IC50 in assay [1] amounted to 4.28 µM.
The same measure, in the same setting: next, `O=S(=O)(c1ccc(O)c2ncccc12)N1CCc2ccc(Cl)cc21`: 12.8 µM; `O=S(=O)(Nc1cccc(Cl)c1)c1ccc(O)c2ncccc12`: 7.32 µM.
As for `O=S(=O)(c1ccc(O)c2ncccc12)N1CCCCC1`, the half-inhibitory concentration (IC50) in assay [1] worked out at 18.3 µM.
`NNc1ccc2c(S(=O)(=O)N3CCc4c(Cl)cccc43)ccc(O)c2n1`: the inhibition result in assay [2] is “Active”. In addition, the Ki (as a rule, a dissociation constant, usually derived from enzyme kinetics or from competition with a known ligand) in assay [5] amounted to 0.895 µM. Also, the inhibition result in assay [3] is “inactive”. For the same compound, the IC50 in assay [1] was 1.55 µM.
In the same order, the values of `O=S(=O)(c1ccc(O)c2ncccc12)N1CCc2c(Cl)cccc21` are “Active”, 2.03 µM, “Active” and 3.66 µM.

The values above are taken from ChEMBL document CHEMBL4041525, “Newly Designed Quinolinol Inhibitors Mitigate the Effects of Botulinum Neurotoxin A in Enzymatic, Cell-Based, and ex Vivo Assays” (J Med Chem, 2017).
